Compound activity: PubChem, Sanford-Burnham Center for Chemical Genomics
A selection: hits, their analogues and other compounds. The true share with any hit is near 0.79%.
hIAP activ – human IAP activation; P09923; purified human IAP, CDP-Star luminescence, 30 min; stronger effect = higher value; 1 = vehicle-only enzyme, 0 = enzyme-free background; activation factor at 10 µM; 330,000 compounds, 0.16% hits; AID 2524;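 active = activation factor of the enzyme at least 2-fold when tested at 20 µM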
Target sequence (P09923 whole entry, looked up): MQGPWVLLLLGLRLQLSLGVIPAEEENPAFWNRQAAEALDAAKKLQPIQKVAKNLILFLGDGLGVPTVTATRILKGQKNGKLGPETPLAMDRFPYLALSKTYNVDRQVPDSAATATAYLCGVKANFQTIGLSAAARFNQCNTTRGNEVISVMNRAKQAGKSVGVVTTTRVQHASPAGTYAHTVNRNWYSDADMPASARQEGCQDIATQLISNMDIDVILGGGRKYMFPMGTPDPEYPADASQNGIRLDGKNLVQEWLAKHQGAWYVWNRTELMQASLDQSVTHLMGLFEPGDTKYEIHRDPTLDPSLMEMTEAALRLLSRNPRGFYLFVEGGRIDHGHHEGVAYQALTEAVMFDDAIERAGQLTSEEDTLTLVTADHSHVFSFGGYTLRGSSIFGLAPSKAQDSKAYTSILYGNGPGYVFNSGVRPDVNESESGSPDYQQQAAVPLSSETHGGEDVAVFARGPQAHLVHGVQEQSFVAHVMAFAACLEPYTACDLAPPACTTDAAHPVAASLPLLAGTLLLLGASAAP
mIAP activ – mouse IAP activation; activation factor at 10 µM; 330,000 compounds, 0.24% hits; muIAP, CDP-Star luminescence, 30 min; stronger effect = higher value; 1 = vehicle-only enzyme signal, 0 = enzyme-free wells;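 active = activation factor of at least 2 at 20 µM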
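System: mouse IAP enzyme. Reagent: CDP-Star chemiluminescent phosphatase substrate. Benchmarks: DMSO wells, no-enzyme wells. Times: 30 min enzyme-substrate-compound incubation at room temperature. Detection: luminescence from enzymatic CDP-Star hydrolysis. Doses: test compounds delivered from DMSO solution.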
bIAP act – increases bovine intestinal alkaline phosphatase activity | purified bovine IAP, CDP-star luminescence, 30 min; stronger effect = higher value; fold of DMSO-control signal, blank-subtracted | activation factor at 20 µM | 200,000 compounds, 0.17% hits;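 active = activation factor of 2 or more at 20 µM, a signal rise over negative controls twice the positive control's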
bIAP inh – blocks bovine intestinal alkaline phosphatase activity; purified bovine IAP, CDP-star luminescence, 30 min; 190,000 tested, under 10 active; inhibition, % at 20 µM;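 active = over 50% inhibition of intestinal alkaline phosphatase at 20 µM in the single-dose screen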
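Assay system – bovine IAP enzyme · Quantity – bovine IAP at 1/65,000,000 final dilution · Detection – CDP-star luminescence signal · Times – 30 min reaction at room temperature · Also added – CDP-star substrate at 30 µM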
mIAP block – mouse IAP inhibition; purified mouse IAP, CDP-Star luminescence, 30 min; inhibition, % at 10 µM; 330,000 compounds, 0.2% hits;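 active = inhibition of at least 40% at 10 µM in the primary screen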;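 also: plate controls were DMSO with enzyme for no effect and no enzyme wells for full effect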
hIAP block – blocks human intestinal alkaline phosphatase | purified IAP, CDP-Star luminescence, 30 min | 330,000 compounds, 0.12% hits | inhibition, % at 10 µM | P09923;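 active = inhibition reaching a set limit with compound at 10 µM in the primary screen, cut at about 35% in these data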;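 also: plate controls were DMSO wells with enzyme for no effect and no-enzyme buffer wells for full effect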
mIAP inh conf – mouse IAP inhibition confirmation; purified mouse IAP, CDP-Star luminescence, 30 min; 11,000 compounds, 4.7% hits; inhibition, % at 10 µM; AID 434971; shares compounds with mIAP block;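 active = inhibition of at least 40% at 10 µM in either of the two replicates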;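 also: plate controls were DMSO wells with enzyme for no effect and buffer wells lacking enzyme for full effect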
An asterisk follows results filed as active; i = inactive; nt = not tested or not shown.

SMILES	hIAP activ	mIAP activ	bIAP act	bIAP inh	mIAP block	hIAP block	mIAP inh conf
Cc1ccc(NC(=S)NC(NC(=O)c2ccccc2C)C(Cl)(Cl)Cl)c(C)c1 (stereo unspecified)	1.2	3.1*	1	-5	-212	-16	-211
O=C(c1cccs1)[C@@H]1[C@@H]2C(=O)N(Cc3ccc4c(c3)OCO4)C(=O)[C@@H]2C2c3ccccc3C=CN21 (stereo partly specified)	0.99	0.54	0.9	7	46*	1	43*
Cc1[nH]n(-c2nc(-c3ccc(Cl)cc3)cs2)c(=O)c1N=Nc1ccc(O)cc1	0.96	0.83	0.9	10	17	4	nt
CCN(CC)CCNC(=O)c1ccc(NC(=O)Nc2cccc3ccccc23)cc1	1.5	3.1*	nt	nt	-214	-54	-160
Cc1ccccc1-c1cn(-c2ccccc2)c(=S)[nH]1	0.9	0.96	nt	nt	4	10	nt
OC[C@@H]1[C@@H](c2ccccc2)C(c2ccc(F)cc2)=NN1c1ccccc1	nt	1.8	nt	nt	-84	nt	nt
Cc1cc2nc3ccc(N(C)C)cc3nc2cc1N	1	0.43	nt	nt	57*	-2	65*
CCC1(CC)NC(=O)N(CC(=O)OC(C)C(=O)Nc2cc([N+](=O)[O-])ccc2OC)C1=O (stereo unspecified)	1.2	1	nt	nt	-2	-16	nt
COc1ccccc1NS(=O)(=O)c1ccc(NC(=O)c2ccncc2)cc1	1.1	0.98	1.1	-5	2	-8	nt
C=C(C)c1cccc(C(C)(C)NC(=O)NC(c2ccccc2)c2ccc(OC)cc2)c1 (stereo unspecified)	1.8	12*	0.9	5	i	-82	-359
O=C1NC(=Nc2ccccc2)S/C1=C\C=C\c1ccco1	0.86	0.27	1	2	73*	14	72*
Nc1ncnc2c1ncn2[C@@H]1O[C@H](CNC(=O)[C@@H]2CCC(=O)N2)[C@@H](O)[C@H]1O	nt	0.99	nt	nt	0	nt	nt
COc1ccccc1C(CC(=O)Nc1ccc(C)c(C)c1)c1ccc(OC(C)C)cc1 (stereo unspecified)	1	2.1*	0.8	15	-114	0	-106
O=C(CCN1C(=O)/C(=C/c2ccco2)SC1=S)Nc1ccc(O)cc1C(=O)O	1	0.31	nt	nt	69*	-3	78*
C#CCOCCOCCOCCNc1nc(N2CCN(C(=O)CCCCCCCCCCNC(=O)[C@H](CCCCN)n3cc(CCO)nn3)CC2)nc(N2CCN(C(=O)CCCCCCCCCCNC(=O)[C@H](CCCN=C(N)N)n3cc(C[C@@H](C)CC)nn3)CC2)n1	0.88	2.6*	nt	nt	-162	12	-204
C[C@]12c3[nH]c4cc(-c5ccco5)ccc4c3CCN1C(=O)[C@@H](CC(=O)NCc1ccco1)C[C@@H]2C(=O)N1CCOCC1	nt	1	nt	nt	0	nt	nt
CC1SC2(NC1=O)C1CC3CC(C1)CC2C3 (stereo unspecified)	0.95	0.99	0.9	9	1	5	nt
COC(=O)C1C(c2ccc(OC)cc2)C(C(=O)OC)S(=O)(=O)C(CCN2CCCCC2)S1(=O)=O (stereo unspecified)	1.2	1.1	1.3	-34	-10	-23	nt
CC(C)OC(=O)c1sc2nc(-c3ccccc3)ccc2c1N	1.3	1.2	1.1	-10	-22	-34	nt
Oc1cccc(C=NCc2ccccc2)c1O	1.1	0.42	0.8	16	58*	-6	63*
NC(=O)c1sc2nc3c(c(-c4ccco4)c2c1N)CCC3	1.1	0.57	0.9	11	43*	-8	57*
Cc1ccc(C)c(NC(=O)CCNS(=O)(=O)c2ccc3[nH]c(=O)oc3c2)c1	1	0.3	nt	nt	70*	-4	82*
O=C1C=C(O)c2c(O)cc(O)c(O)c2C1=O	0.83	0.31	nt	nt	69*	17	55*
Nc1c(C(=O)Nc2ccccc2F)sc2nc(-c3ccco3)ccc12	0.92	0.53	0.9	15	48*	8	61*
O=C(O)c1ccccc1C(=O)Nc1ccc(Br)c(C(F)(F)F)c1	0.96	1.1	nt	nt	-9	4	nt
SMILES	hIAP activ	mIAP activ	bIAP act	bIAP inh	mIAP block	hIAP block	mIAP inh conf
Oc1c(C=C2N=c3ccccc3=N2)sc(=S)n1-c1ccc(F)cc1	1.2	0.63	1	1	37	-18	38*
CCCC(C)NC(=O)COc1ccc(S(=O)(=O)N2CCCC2)cc1 (stereo unspecified)	0.98	1	1	2	-2	2	nt
N#Cc1cccc(NC(=O)CCNS(=O)(=O)c2ccc3[nH]c(=O)oc3c2)c1	0.83	0.25	nt	nt	75*	17	75*
COc1cc(CC(=O)OCC(=O)Nc2ccc(N(C)C)cc2)cc(OC)c1OC	0.97	1	nt	nt	-1	3	nt
CCOc1ccc(S(=O)(=O)N2CCN(C(=O)CN3C(=O)NC(C)(C)C3=O)CC2)cc1	1.1	0.91	nt	nt	9	-8	nt
N#Cc1c(SCC(=O)Nc2nc3ccc(Br)cc3s2)sc2c(O)cc(=O)[nH]c12	1	0.59	nt	nt	41*	-2	72*
Cc1nc2ccccc2c(=O)n1/N=C/c1ccc(O)c(O)c1O	0.99	0.43	nt	nt	57*	1	81*
C#CCOCCOCCOCCNc1nc(N2CCN(C(=O)CCCCCCCCCCNC(=O)[C@H]([C@@H](C)CC)n3cc(CCCCN=C(N)N)nn3)CC2)nc(N2CCN(C(=O)CCCCCCCCCCNC(=O)[C@@H]([C@H](C)O)n3cc(C)nn3)CC2)n1	1.1	4.7*	nt	nt	-366	-8	i
NS(=O)(=O)c1ccc(NC(=S)NC(=O)/C=C/c2ccco2)cc1	0.96	0.092	0.9	9	91*	4	77*
CN(CCO)c1ccc(C=NNc2ccc([N+](=O)[O-])cc2S(=O)(=O)Nc2ccccc2C(=O)O)cc1	0.97	0.54	nt	nt	46*	2	46*
Cn1c(=O)c2c(nc(Cl)n2CC(=O)NC2(C#N)CCCCC2)n(C)c1=O	1.3	0.99	nt	nt	1	-33	nt
O=c1oc2cc([N+](=O)[O-])ccc2nc1/C=C(\O)c1cccc(Br)c1	0.77	0.82	nt	nt	18	23	nt
CCOc1ccc(NC(=O)CN2C(=O)COc3ccc(S(=O)(=O)N4CCCCC4)cc32)cc1	0.94	1.1	nt	nt	-6	6	nt
COc1ccccc1C(=O)NN=C1CCN(Cc2ccccc2)CC1	0.92	1	1	-2	-1	8	nt
S=c1[nH]nc(COc2ccccc2)n1/N=C/C=C/c1ccccc1	0.93	0.99	1	-4	0	7	nt
O=C(NCC1CCN(Cc2ccccc2F)CC1)Nc1cccc(Br)c1	1.4	3.3*	nt	nt	-226	-39	-105
